Laboratory results as given in ChEMBL document CHEMBL5500421 (J Med Chem, 2024).
Activity calls are given as the source filed them. No cut-off for these calls is given here.

Assays:
[1] = molecular target: T1, Sphingosine-1-phosphate transporter SPNS2 (Mus musculus) (UniProt Q91VM4); assay: Inhibition of mouse Spns2 expressed in G418-resistant human HeLa cells assessed as decrease in S1P level at 1 uM incubated for 16 to 18 hrs by LC-MS/MS analysis relative to control; assay type: cell-based; conditions: time 16-18 hrs
T1 sequence (whole entry): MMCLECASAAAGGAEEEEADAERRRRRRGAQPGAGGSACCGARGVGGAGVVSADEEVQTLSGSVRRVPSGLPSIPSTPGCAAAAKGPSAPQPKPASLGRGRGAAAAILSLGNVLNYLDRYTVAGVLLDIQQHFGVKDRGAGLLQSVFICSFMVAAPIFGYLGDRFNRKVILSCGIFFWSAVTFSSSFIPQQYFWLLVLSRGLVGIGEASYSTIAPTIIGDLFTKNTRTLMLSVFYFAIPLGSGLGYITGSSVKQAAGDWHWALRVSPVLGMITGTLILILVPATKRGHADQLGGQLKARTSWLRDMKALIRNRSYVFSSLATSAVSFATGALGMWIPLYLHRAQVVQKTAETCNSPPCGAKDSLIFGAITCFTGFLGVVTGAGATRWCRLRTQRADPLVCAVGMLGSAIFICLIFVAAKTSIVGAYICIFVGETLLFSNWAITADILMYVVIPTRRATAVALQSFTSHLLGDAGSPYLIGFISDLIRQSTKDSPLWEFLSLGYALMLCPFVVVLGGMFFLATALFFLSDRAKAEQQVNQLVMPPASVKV
Procedure, shortened: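 HeLa cells stably transfected with mouse Spns2 (pcDNA3.1; G418-resistant pools). S1P catabolism blocked with 4-deoxypyridoxine 1 mM, NaF 2 mM and Na3VO4 0.2 mM. Near-confluent cells incubated 16–18 h at 37 °C with 1 μM inhibitor in serum-free medium containing 0.2% fatty-acid-free BSA. Medium S1P measured by LC-MS/MS; reported as % decrease versus no-inhibitor control, in duplicate.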

[2] = molecular target: T1, Sphingosine-1-phosphate transporter SPNS2 (Mus musculus); assay: Inhibition of mouse Spns2 expressed in G418-resistant human HeLa cells assessed as decrease in S1P level incubated for 16 to 18 hrs by LC-MS/MS analysis; assay type: cell-based; conditions: dose upper 10.0 µM, time 16-18 hrs
Procedure, shortened: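 HeLa pools stably expressing mouse Spns2 (G418-selected), with S1P breakdown blocked by 4-deoxypyridoxine 1 mM, NaF 2 mM and Na3VO4 0.2 mM. Cells exposed for 16–18 h at 37 °C to 1 nM–10 μM inhibitor in serum-free 0.2% fatty-acid-free BSA medium. Released S1P quantified by LC-MS/MS; IC50 from dose–response […].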

[3] = Drug uptake in C57BL/6J mouse plasma at 10 mg/kg, po measured after 4 hrs by LC-MS/MS analysis; assay type: ADME, organism-based; conditions: in vivo
Procedure, shortened: (§1)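 Three female C57BL/6j mice, 8–10 weeks old, given a single 10 mg/kg oral dose. Vehicle: 36.1% PEG400/9.1% ethanol/4.6% solutol/50% H2O. Blood sampled over time after dosing; plasma compound levels quantified by LC-MS/MS.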

[4] = Drug concentration in C57BL/6J mouse plasma at 10 mg/kg, po measured after 8 hrs LC-MS/MS analysis; assay type: ADME, organism-based; procedure, shortened: as §1
Mus musculus [5] = assay: In vivo inhibition of Spns2 in C57BL/6J mouse assessed as decrease in lymphocytes count administered orally measured after 4 hrs by LC-MS/MS analysis; assay type: functional, organism-based; conditions: dose 10-100 mg/kg, route po
Procedure, shortened: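 Oral gavage at 10, 30 or 100 mg/kg, or vehicle (36.1% PEG400/9.1% ethanol/4.6% solutol/50% H2O), to five female C57BL/6j mice aged 8–10 weeks. Blood drawn 4 h post dose; lymphocytes counted in 20 μL blood on a haematology analyzer and compared with vehicle.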

Mus musculus [6] = assay: Effect on plasma S1P level in C57BL/6J mouse at 10 to 100 mg/kg, po measured after 4 hrs by LC-MS/MS analysis; assay type: functional, organism-based; conditions: dose 10-100 mg/kg
Procedure, shortened: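 Five female C57BL/6j mice, 8–10 weeks old, dosed by oral gavage at 10, 30 or 100 mg/kg in 36.1% PEG400/9.1% ethanol/4.6% solutol/50% H2O, or vehicle alone. Plasma S1P measured by LC-MS/MS 4 h post dose and expressed relative to vehicle.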

Mus musculus [7] = assay: Effect on plasma S1P level in C57BL/6J mouse at 3 to 30 mg/kg, ip measured after 6 hrs by LC-MS/MS analysis; conditions: dose 3-30 mg/kg

inhibition [1] [%]	inhibition [2]	Drug uptake [3]	concentration at 8 h [4] [nM]	SMILES	inhibition (Mus musculus [5])	Activity (Mus musculus [6])	Activity (Mus musculus [7])
80	–	–	–	CCCCCCCCCCc1ccc(NC(=O)N2CCN[C@H](C)C2)cc1	–	–	–
91	Dose-Dependent Effect	Active	> 500	CCCCCCCCCCc1ccc(NC(=O)N2CCNCC2)cc1.Cl	Dose-Dependent Effect	inactive	inactive
3	–	–	–	CCCCCCCCCCc1ccc(NC(=O)N2CCN(C)CC2)cc1	–	–	–
